Source: PubChem
This is a sample that favours compounds with a hit; in the whole collection about 2.1% have one here.
CDK5 inh: blocks human CDK5/p35 kinase activity | Q00535+Q15078 | Recombinant CDK5/p35, ADP-Glo luminescence, 60 min | inhibition, % at 10 µM | 330,000 tested, 0.01% active | AID 488839;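 active = highest replicate inhibition of at least 50% and at least 75% of replicates reaching 50%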
SR-BI DiI inh: mouse SR-BI HDL lipid transfer inhibition; ldlA[mSR-BI] CHO cells, DiI-HDL uptake fluorescence, 3 h; inhibition, % at 12.5 µM; 320,000 tested, 0.96% active; Q61009;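 active = mean replicate inhibition of at least 70% and a set share of replicates each scoring 70 or more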
SR-BI uptake up: enhances SR-BI lipid uptake from DiI-HDL; CHO ldlA[mSR-BI] cells, DiI-HDL uptake fluorescence, 3 h; 100 = double the neutral-control signal; 320,000 tested, 0.096% active; AID 504775; activation, % at 12.5 µM;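 active = mean replicate activation of at least 60% and every replicate at or above 60%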
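System: CHO ldlA[mSR-BI] cells / Medium: HEPES-buffered (25 mM, pH 7.4) F12 plus 0.5% BSA / Probe or stimulus: labelled HDL, 10 µg/mL / Doses: single compound concentration, delivered by pin transfer / Schedule: 3 h, 37 °C / Measured by: DiI fluorescence, bottom read / Measure: cell-associated DiI fluorescence as measure of HDL uptake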
dFosB act: activators of mouse delta FosB homodimer; 340,000 tested, 0.99% active; AID 493131; purified delta FosB, TAMRA-CDK5 oligo fluorescence polarization; percent of positive-control signal above neutral wells; activation, % at 25 µM; P13346;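 active = mean activation above about 17%, with every replicate also reaching it, limit read from the data, passing the limit was not always enough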
PKA-R2B activ: activates the human PKA-R2B holoenzyme complex. PKA-R2B holoenzyme dissociation, Cy5-IP20 fluorescence polarization; R2B truncated from residue 108, S112A mutant; 0% DMSO only, 100% 113 µM cGMP. activation, % at 11.4 µM. 340,000 tested, 0.079% active. AID 504700;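 active = activation above a cutoff set at the mean over all compounds plus 3 SD, cut at about 18% in these data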;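 note: higher means more holoenzyme dissociation and a rise in polarization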
Target sequence (P31323 whole entry, looked up, other chains not shown, the tested form may be a part): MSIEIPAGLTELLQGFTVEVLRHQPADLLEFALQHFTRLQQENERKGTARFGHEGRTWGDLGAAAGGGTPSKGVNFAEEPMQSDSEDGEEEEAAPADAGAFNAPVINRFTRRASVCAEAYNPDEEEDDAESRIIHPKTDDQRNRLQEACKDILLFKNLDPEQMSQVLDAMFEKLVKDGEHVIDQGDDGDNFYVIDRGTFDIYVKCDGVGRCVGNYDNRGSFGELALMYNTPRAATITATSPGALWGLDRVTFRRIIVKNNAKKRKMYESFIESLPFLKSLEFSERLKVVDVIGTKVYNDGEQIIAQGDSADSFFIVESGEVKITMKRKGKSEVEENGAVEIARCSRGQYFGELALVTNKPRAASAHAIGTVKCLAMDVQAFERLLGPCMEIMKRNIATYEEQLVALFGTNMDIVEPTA
PKA-R1A activ: activates the PKA-R1A holoenzyme complex | P00514+P68181 | PKA-R1A dissociation, Cy5-IP20 fluorescence polarization; scaled: DMSO 0%, 113 µM cGMP 100% | activation, % at 11.4 µM | 340,000 tested, 0.083% active | AID 504707;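 active = percent activation above the mean of all tested compounds plus 3 SD, cut at about 19% in these data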;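 note: higher means more PKAc released from R1A so a rise in polarization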
Each line names hits and unclear results; the compound was inactive in the other large screens.

Cc1ccc(NS(=O)(=O)N2CCCCC2)cc1	none
CC/C(=N\Nc1ccnc2cc(Cl)ccc12)c1ccc(O)cc1	none
C/C(=N\NC(N)=O)C1(C)CCCCC1	none
CC(=O)NC1CC2CCCC(C1)N2C(=O)Nc1cccc(C)c1 (stereo not drawn)	none
CC(C)COc1ccc(C(=O)Nc2ccc(NC(=O)c3ccco3)c(Cl)c2)cc1	none
CCOC(=O)c1[nH]c2ccc(OC)cc2c1NC(=S)N1CCN(c2cccc(C)c2C)CC1	SR-BI DiI inh 72.9
c1ccc(COc2ncnc3c2ncn3CCCNC2CCN(Cc3ccccc3)CC2)cc1	none (no result: CDK5 inh, SR-BI DiI inh, SR-BI uptake up, dFosB act)
O=C(NCC1CCCO1)c1nn2c(C(F)(F)F)cc(-c3ccc(Br)o3)nc2c1Br (stereo not drawn)	none
COC(=O)Nc1ccc(OC)c(OC)c1	none
CCN(C(=O)CSc1nnc(-c2ccccc2)n1C)C1CCS(=O)(=O)C1 (stereo not drawn)	none
COc1ccc(C)cc1NC(=O)Cn1c(=O)oc2ccccc21	dFosB act 19
O=C(NCCOc1ccccc1Cl)c1ccc2c(c1)S(=O)(=O)c1cc(Cl)ccc1C2=O	none
NC(=S)NN=C1CCC2(CCCCC2)CC1	SR-BI DiI inh 85
NC(=O)C1CCCN(C(=O)c2ccc(NC(=O)c3cccs3)cc2)C1 (stereo not drawn)	none
C=CCn1c(SCC(=O)N(CC)C2CCS(=O)(=O)C2)nnc1-c1ccccc1 (stereo not drawn)	SR-BI uptake up 73.4
CC1(C)CC(=O)C=C(C#CC2(O)CCCCC2)C1	none (no result: CDK5 inh, SR-BI DiI inh, SR-BI uptake up, dFosB act)
CCOC(=O)c1c(NC(=O)c2ccn(CC)n2)sc2c1CCCC2	SR-BI DiI inh 72
N#Cc1c(NC(=O)CSc2ncn[nH]2)sc2c1CCCC2	none
C#CCn1c(=NC(=O)c2ccccc2[N+](=O)[O-])sc2cc(S(C)(=O)=O)ccc21	dFosB act 33
Cc1c(N=Nc2c(-c3ccc([N+](=O)[O-])cc3)[nH]n(C(N)=S)c2=O)cccc1[N+](=O)[O-]	SR-BI DiI inh 92
COc1ccccc1CNC(=O)[C@@H]1CCCN1S(=O)(=O)c1ccccc1F	none (no result: SR-BI DiI inh, SR-BI uptake up)
CCOc1cc(/C=C/c2ccc3cccc([N+](=O)[O-])c3n2)ccc1OCC(=O)N(C)C	SR-BI DiI inh 83.3
CCOc1ccc(NC(=O)CN(C)C(=O)c2cccnc2Sc2ccc(Cl)cc2)cc1OCC	SR-BI uptake up 82
CC/C(=N\Nc1ccccc1[N+](=O)[O-])c1ccc(O)cc1	none (no result: PKA-R2B activ, PKA-R1A activ)
NC(=S)n1[nH]c(-c2ccc([N+](=O)[O-])cc2)c(N=Nc2ccccc2[N+](=O)[O-])c1=O	SR-BI DiI inh 89
O=C(N/N=C/c1ccc(Cl)cc1Cl)c1ccncc1	none
O=C(N/N=C/c1cc(Cl)ccc1O)c1ccccc1Br	SR-BI DiI inh 78
C=CCNC(=S)Nc1sc2c(c1C(=O)OCC)CC(C(C)C)OC2 (stereo not drawn)	SR-BI DiI inh 74
CCOc1cccc(C(=O)Nc2ccc(NC(=O)c3cc4ccccc4o3)c(OC)c2)c1	SR-BI DiI inh 72
COc1cc2c(cc1NC(=O)CCCCCN1C(=O)CCC1=O)oc1ccccc12	SR-BI DiI inh 85
CC(C)(C)NC(=S)NNC(=O)c1ccncc1	SR-BI uptake up 185
CCCCN1C2=C(C(=O)CCC2)C(c2ccc(Cl)c(Cl)c2)C2=C1c1ccccc1C2=O (stereo not drawn)	SR-BI DiI inh 85
CCOc1cccc(/C=N/NC(=S)Nc2ccccc2[N+](=O)[O-])c1O	SR-BI DiI inh 128
CN(C)CCNC(=O)c1cccc2ccc(-c3ccc(-c4ccccc4)cc3)nc12	none
COc1ccc(C(=O)Nc2cccc([N+](=O)[O-])c2)cc1Br	SR-BI DiI inh 83
COc1ccc(-n2nc(C(=O)NCC(=O)Nc3ccccn3)c3ccccc3c2=O)cc1	none
COc1ccc(NC(=O)C(F)(F)F)cc1OC	SR-BI DiI inh 77.8
O=C(/C=C/c1ccc(Br)cc1)c1ccc(NC2=NCCCS2)cc1	dFosB act 20
O=C(NCCCc1ccc(F)cc1)C1CCC(=O)N(CC2CCCCC2)C1 (stereo not drawn)	none
O=C(c1cccc(NS(=O)(=O)c2ccc(F)c(F)c2)c1)N1CCCCC1	none
COc1cc2c(cc1NC(=O)Cc1ccc(C)cc1)oc1ccccc12	SR-BI DiI inh 72
O=C(NC(=S)Nc1nc(-c2ccccc2)cs1)c1cccnc1	none
Cn1ccsc1=NC(=O)c1cccc(OC(F)F)c1	none
Cc1ccc(-c2csc(N3CCC[C@@H]3C(=O)NCCn3c(-c4ccncc4)nc4ccccc43)n2)cc1	none
O=C(N/N=C/c1cc(Cl)ccc1O)c1cccnc1	SR-BI DiI inh 70
COC(=O)C1=CN(c2ccc(F)cc2)C=C(C(=O)OC)C1c1ccc([N+](=O)[O-])cc1	none
O=C(COC(=O)c1cc([N+](=O)[O-])ccc1N1CCOCC1)c1ccc(F)cc1	SR-BI DiI inh 84
Cc1ccc(C(=O)Nc2ccc(C(=O)N/N=C/c3c[nH]c4ccccc34)cc2)cc1	SR-BI DiI inh 94
CC(C)(C)C(=O)Nc1nc2c(s1)CN(Cc1ccccc1)CC2	none
CN(C)c1ccc(/C=N/NC(=O)c2nnn(-c3nonc3N)c2COc2ccc(F)cc2)cc1	none
CN(C(=O)CC1C(=O)NCCN1Cc1ccc(F)c(F)c1)C1CCCCC1 (stereo not drawn)	none
COc1ccccc1C(=O)NC(CCSC)C(=O)NNC(=O)c1ccccc1O (stereo not drawn)	SR-BI DiI inh 75.7
O=C(NNc1ccc([N+](=O)[O-])cn1)Nc1ccc(N=Nc2ccccc2)cc1	SR-BI DiI inh 100.3
COc1ccc(CNC(=O)CN2CCN(S(=O)(=O)c3c(C)c(C)cc(C)c3C)CC2)cc1OC	none
Cc1cc(C2N=C(N)Nc3nc4ccccc4n32)c(C)n1-c1ccccc1Cl (stereo not drawn)	dFosB act 76
COc1cc(NC(=O)C2=C(N3CCOCC3)/C(=C\c3ccc(N(C)C)cc3)CCC2)cc(OC)c1OC	SR-BI DiI inh 74
COc1ccc(Nc2nc(N(C)c3ccccc3)nc(N)c2[N+](=O)[O-])cc1	SR-BI uptake up 137.5
C/C(CC(=O)Nc1ccc(Cl)c(C(F)(F)F)c1)=N\NC(N)=S	SR-BI DiI inh 80
CCN(CC)S(=O)(=O)c1ccc(C(=O)NCCc2cc3c(OC)ccc(OC)c3[nH]c2=O)cc1	SR-BI DiI inh 89
